# In ChEMBL document CHEMBL4706672 (J Med Chem, 2021):
# Active and inactive are the calls of the source. The rule behind the calls is not given here.
# Tests used:
# [1] = target: T1, Protein cereblon/E3 ubiquitin-protein ligase ZFP91 (Homo sapiens, UniProt Q96SW2+Q96JP5); experiment: Protac activity at CRBN/ZFP91 in human BxPC-3 cells assessed as induction of ZF91 degradation incubated for 24 hrs by western blot analysis; format: cell-based
# Outline: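 BxPC-3 cells treated for 4, 16 or 24 h across a concentration series. ZFP91 immunoblotted against GAPDH; bands quantified by densitometry, DC50 calculated from dose-response curves of the densitometry.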
# Target sequence in this assay (Q96SW2 whole entry): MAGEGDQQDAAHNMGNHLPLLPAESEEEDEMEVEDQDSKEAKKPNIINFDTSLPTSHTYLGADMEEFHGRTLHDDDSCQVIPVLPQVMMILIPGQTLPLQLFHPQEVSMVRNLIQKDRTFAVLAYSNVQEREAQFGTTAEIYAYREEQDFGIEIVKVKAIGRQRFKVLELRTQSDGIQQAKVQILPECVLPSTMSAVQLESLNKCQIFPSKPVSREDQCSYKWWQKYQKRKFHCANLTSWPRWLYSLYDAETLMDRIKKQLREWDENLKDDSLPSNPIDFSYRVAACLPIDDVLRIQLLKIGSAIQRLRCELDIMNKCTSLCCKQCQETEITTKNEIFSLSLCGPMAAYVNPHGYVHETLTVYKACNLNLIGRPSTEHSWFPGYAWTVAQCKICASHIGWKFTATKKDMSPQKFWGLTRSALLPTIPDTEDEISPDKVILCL
# Target sequence in this assay (Q96JP5 whole entry): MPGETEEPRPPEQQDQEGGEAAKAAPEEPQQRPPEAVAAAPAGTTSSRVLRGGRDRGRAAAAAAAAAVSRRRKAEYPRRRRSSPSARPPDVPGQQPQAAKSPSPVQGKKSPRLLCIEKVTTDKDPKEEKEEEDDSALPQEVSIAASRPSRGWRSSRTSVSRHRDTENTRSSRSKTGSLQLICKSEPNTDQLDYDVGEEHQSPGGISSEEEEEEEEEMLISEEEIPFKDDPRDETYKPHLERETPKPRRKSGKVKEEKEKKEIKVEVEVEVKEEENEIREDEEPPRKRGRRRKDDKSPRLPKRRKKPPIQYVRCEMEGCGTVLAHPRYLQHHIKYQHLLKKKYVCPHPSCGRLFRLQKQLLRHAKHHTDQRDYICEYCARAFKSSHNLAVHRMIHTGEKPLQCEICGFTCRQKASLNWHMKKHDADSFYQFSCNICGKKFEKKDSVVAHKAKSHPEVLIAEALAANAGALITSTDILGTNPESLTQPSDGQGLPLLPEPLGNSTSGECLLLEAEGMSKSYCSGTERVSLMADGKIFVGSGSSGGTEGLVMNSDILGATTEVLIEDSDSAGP
# HEK293 = experiment: Antiproliferative activity against human HEK293 cells assessed as reduction in cell viability incubated for 24 hrs by MTT assay; format: functional, cell-based; details: HEK293, 24 h
# Outline: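 HEK-293 cells were treated with compound for 24 h, in parallel with the luciferase reporter assay. Viability was read by MTT absorbance at 570 nm, and IC50 was taken from three independent experiments.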
# [2] = target: Protein cereblon/Signal transducer and activator of transcription 2 (Homo sapiens) (UniProt Q96SW2+P52630); experiment: Protac activity at CRBN/STAT2 in human BxPC-3 cells assessed as STAT2 degradation incubated for 16 hrs by proteomic analysis; format: cell-based
# Outline: (§1)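 TMT 10plex proteomics. […] Samples (75 μg) were reduced with DTT, alkylated with 2-chloroacetamide, acetone-precipitated, trypsin-digested overnight at 37 °C and TMT-labeled for LC-MS/MS relative quantitation.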
# [3] = target: Protein cereblon/Cystatin-C (Homo sapiens) (UniProt P01034+Q96SW2); experiment: Protac activity at CRBN/CST3 in human BxPC-3 cells assessed as CST3 degradation incubated for 16 hrs by proteomic analysis; format: cell-based; outline: as §1
# Sequence of Protein cereblon/Cystatin-C (Homo sapiens) (P01034 whole entry, looked up): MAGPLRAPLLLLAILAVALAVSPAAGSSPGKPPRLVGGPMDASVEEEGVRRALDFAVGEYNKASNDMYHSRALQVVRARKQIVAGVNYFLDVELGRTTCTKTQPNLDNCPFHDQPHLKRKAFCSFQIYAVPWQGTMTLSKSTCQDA
# Sequence of Protein cereblon/Cystatin-C (Homo sapiens) (Q96SW2 whole entry, looked up): as the sequence (Q96SW2 whole entry) above
# [4] = target: Protein cereblon/E3 ubiquitin-protein ligase SHPRH (Homo sapiens) (UniProt Q96SW2+Q149N8); experiment: Protac activity at CRBN/SHPRH in human BxPC-3 cells assessed as SHPRH degradation incubated for 16 hrs by proteomic analysis; format: cell-based; outline: as §1
# Sequence of Protein cereblon/E3 ubiquitin-protein ligase SHPRH (Homo sapiens) (Q149N8 whole entry, looked up): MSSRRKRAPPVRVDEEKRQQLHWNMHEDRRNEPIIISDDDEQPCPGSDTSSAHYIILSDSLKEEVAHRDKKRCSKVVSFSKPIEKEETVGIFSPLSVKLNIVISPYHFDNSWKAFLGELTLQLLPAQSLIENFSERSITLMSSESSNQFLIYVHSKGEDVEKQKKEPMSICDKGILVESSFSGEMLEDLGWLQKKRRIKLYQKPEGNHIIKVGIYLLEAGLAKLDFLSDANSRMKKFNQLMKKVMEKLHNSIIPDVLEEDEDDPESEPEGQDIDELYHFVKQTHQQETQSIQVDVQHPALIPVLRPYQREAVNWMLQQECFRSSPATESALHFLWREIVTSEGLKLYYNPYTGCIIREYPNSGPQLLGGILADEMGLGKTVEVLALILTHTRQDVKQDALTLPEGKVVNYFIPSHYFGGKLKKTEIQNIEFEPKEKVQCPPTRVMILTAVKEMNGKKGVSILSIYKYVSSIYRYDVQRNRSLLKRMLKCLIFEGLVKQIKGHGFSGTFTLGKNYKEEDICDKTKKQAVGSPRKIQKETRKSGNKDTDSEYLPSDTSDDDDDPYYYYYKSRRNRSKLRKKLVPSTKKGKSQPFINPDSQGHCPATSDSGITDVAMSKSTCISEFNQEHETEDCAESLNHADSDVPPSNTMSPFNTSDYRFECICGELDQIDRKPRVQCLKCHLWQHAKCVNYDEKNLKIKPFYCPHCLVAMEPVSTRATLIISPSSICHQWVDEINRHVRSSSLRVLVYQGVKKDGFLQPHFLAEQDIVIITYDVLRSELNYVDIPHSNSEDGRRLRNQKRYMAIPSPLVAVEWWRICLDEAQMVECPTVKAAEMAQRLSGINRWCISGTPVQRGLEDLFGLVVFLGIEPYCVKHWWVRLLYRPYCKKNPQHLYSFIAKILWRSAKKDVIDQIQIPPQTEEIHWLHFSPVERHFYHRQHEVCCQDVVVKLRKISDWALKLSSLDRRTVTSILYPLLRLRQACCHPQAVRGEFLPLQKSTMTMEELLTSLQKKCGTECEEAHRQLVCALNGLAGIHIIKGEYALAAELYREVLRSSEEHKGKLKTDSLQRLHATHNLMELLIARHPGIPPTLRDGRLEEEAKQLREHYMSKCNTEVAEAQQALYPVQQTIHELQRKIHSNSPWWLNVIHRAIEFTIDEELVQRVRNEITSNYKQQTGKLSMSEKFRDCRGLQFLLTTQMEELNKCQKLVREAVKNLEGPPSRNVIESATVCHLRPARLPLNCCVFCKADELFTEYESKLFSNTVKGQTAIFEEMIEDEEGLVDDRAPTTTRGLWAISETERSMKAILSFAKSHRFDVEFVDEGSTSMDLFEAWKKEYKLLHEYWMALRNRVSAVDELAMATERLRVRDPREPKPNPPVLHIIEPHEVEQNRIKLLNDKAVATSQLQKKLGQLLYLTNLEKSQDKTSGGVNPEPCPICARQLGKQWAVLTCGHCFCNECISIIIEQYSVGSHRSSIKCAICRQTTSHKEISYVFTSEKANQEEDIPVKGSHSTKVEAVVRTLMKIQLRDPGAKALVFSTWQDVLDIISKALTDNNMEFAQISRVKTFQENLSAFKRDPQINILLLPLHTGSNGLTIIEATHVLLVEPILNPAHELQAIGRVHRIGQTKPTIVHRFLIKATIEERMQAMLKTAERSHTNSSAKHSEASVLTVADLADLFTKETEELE
# Sequence of Protein cereblon/E3 ubiquitin-protein ligase SHPRH (Homo sapiens) (Q96SW2 whole entry, looked up): as the sequence (Q96SW2 whole entry) above
# [5] = target: Protein cereblon/Signal transducer and activator of transcription 3 (Homo sapiens, UniProt P40763+Q96SW2); experiment: Protac activity at CRBN/STAT3 in human BxPC-3 cells assessed as STAT3 degradation incubated for 16 hrs by proteomic analysis; format: cell-based
# Outline: (§2)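 BxPC-3 cells exposed 16 h in triplicate (control, PROTAC) or duplicate (other arms); lysed in RIPA at 4 °C, 75 μg protein per sample. Reduced with DTT (1 h, 55 °C), alkylated with 2-chloroacetamide, acetone-precipitated, trypsin-digested overnight at 37 °C, TMT 10plex labelled, relative quantitation by LC-tandem MS.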
# [6] = target: Protein cereblon/Agrin (Homo sapiens) (UniProt Q96SW2+O00468); experiment: Protac activity at CRBN/Agrin in human BxPC-3 cells assessed as Agrin degradation incubated for 16 hrs by proteomic analysis; format: cell-based; outline: as §1
# [7] = target: Protein cereblon/Pleckstrin homology-like domain family B member 1 (Homo sapiens) (UniProt Q96SW2+Q86UU1); experiment: Protac activity at CRBN/PHLDB1 in human BxPC-3 cells assessed as PHLDB1 degradation incubated for 16 hrs by proteomic analysis; format: cell-based; outline: as §1
# [8] = target: Protein cereblon/Histone-lysine N-methyltransferase PRDM16 (Homo sapiens) (UniProt Q96SW2+Q9HAZ2); experiment: Protac activity at CRBN/PRDM16 in human BxPC-3 cells assessed as PRDM16 degradation incubated for 16 hrs by proteomic analysis; format: cell-based; outline: as §1
# Sequence of Protein cereblon/Histone-lysine N-methyltransferase PRDM16 (Homo sapiens) (Q96SW2 whole entry, looked up): as the sequence (Q96SW2 whole entry) above
# Sequence of Protein cereblon/Histone-lysine N-methyltransferase PRDM16 (Homo sapiens) (Q9HAZ2 whole entry, looked up): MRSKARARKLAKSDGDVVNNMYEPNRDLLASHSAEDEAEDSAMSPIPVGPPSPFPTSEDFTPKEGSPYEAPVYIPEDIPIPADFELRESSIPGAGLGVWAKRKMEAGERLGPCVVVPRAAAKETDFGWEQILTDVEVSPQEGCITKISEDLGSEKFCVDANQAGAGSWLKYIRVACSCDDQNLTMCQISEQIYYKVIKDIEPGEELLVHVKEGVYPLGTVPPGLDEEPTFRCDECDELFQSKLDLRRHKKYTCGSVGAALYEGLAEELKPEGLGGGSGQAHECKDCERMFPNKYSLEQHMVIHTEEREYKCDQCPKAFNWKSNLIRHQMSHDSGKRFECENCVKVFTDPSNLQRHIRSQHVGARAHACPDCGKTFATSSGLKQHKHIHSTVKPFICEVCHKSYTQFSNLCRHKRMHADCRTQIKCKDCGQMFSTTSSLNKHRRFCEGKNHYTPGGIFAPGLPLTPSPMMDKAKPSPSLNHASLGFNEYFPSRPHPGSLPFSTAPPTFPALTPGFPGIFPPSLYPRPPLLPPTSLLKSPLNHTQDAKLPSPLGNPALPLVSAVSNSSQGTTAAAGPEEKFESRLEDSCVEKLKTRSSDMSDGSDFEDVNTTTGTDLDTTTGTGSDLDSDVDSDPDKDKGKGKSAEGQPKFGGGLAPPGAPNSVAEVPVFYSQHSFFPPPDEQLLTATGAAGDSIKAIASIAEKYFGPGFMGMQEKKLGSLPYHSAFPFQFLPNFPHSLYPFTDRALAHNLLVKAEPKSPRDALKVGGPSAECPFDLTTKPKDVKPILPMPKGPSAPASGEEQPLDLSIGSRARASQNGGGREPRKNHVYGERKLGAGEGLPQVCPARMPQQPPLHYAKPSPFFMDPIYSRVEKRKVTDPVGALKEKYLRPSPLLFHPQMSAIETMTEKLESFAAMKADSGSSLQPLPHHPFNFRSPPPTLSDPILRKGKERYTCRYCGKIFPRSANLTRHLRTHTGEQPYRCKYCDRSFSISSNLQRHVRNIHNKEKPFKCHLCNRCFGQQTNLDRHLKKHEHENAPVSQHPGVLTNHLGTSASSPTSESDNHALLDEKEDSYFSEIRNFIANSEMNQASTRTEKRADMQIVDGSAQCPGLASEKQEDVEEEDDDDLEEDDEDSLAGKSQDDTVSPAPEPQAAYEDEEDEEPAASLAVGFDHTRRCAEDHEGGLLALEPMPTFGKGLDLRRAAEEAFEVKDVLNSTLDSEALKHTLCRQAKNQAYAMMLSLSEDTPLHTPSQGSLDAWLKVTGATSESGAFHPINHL
# [9] = Upregulation of Arx protein levels in human BxPC-3 cells incubated for 16 hrs by proteomic analysis; format: functional; outline: as §2
# [10] = Upregulation of EPHB3 protein levels in human BxPC-3 cells incubated for 16 hrs by proteomic analysis; format: functional; outline: as §2
# [11] = Upregulation of AKR1C2 protein levels in human BxPC-3 cells incubated for 16 hrs by proteomic analysis; format: functional; outline: as §2
# [12] = target: T1, Protein cereblon/E3 ubiquitin-protein ligase ZFP91; experiment: Protac activity at CRBN/ZFP91 in human BxPC-3 cells assessed as alteration of ZF91 protein levels at 0.5 uM incubated for 16 hrs in presence of NQO1 inhibitor dicoumarol; format: cell-based
# Outline: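 BxPC-3 cells treated 16 h with or without dicoumarol; carfilzomib added 1 h before treatments. ZFP91 immunoblotted against GAPDH.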
# Target sequence in this assay (Q96JP5 2-570 partner limits assumed): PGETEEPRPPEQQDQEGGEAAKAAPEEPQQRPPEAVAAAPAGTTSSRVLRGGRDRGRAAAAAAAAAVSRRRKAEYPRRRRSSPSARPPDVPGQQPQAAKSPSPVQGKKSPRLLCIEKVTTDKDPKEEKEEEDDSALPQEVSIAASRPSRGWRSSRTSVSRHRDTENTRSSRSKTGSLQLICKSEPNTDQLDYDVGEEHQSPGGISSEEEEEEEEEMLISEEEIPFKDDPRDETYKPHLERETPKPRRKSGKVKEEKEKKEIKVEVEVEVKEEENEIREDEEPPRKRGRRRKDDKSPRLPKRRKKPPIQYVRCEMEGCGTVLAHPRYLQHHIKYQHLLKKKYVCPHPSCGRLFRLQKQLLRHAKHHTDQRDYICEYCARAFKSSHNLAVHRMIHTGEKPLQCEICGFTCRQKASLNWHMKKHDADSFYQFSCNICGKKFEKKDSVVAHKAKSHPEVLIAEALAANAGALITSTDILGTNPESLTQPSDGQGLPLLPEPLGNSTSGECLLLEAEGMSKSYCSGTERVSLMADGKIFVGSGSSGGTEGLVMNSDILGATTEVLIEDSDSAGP
# Target sequence in this assay (Q96SW2 whole entry): as the sequence (Q96SW2 whole entry) above
smiles,measurement,setting,value
O=C1CCC(N2C(=O)c3cccc(NCCCCCC4CCN(CCNC(=O)c5cc6c(o5)C(=O)c5ccccc5C6=O)CC4)c3C2=O)C(=O)N1 (stereo not drawn),DC50,[1],0.06 µM
same,IC50,HEK293,8.7 µM
same,log2FC,[2],-0.9
same,log2FC,[3],-0.81
same,log2FC,[4],-0.74
same,log2FC,[5],-0.69
same,log2FC,[6],-0.68
same,log2FC,[7],-0.64
same,log2FC,[8],-0.6
same,log2FC,[9],1.54
same,log2FC,[10],0.65
same,log2FC,[11],0.6
same,Activity,[12],inactive
